Experimental data reported in ChEMBL document CHEMBL1156938, “Synthesis and in vitro biological evaluation of carbonyl group-containing inhibitors of vesicular acetylcholine transporter” (J Med Chem, 2010).

What was measured:
[1] = molecular target: T1, Vesicular acetylcholine transporter (Torpedo californica, UniProt P81721); test: Displacement of [3H]vesamicol from VAChT in Torpedo californica cholinergic synaptic vesicles; design: species or system Tetronarce californica
T1 sequence (P81721 whole entry): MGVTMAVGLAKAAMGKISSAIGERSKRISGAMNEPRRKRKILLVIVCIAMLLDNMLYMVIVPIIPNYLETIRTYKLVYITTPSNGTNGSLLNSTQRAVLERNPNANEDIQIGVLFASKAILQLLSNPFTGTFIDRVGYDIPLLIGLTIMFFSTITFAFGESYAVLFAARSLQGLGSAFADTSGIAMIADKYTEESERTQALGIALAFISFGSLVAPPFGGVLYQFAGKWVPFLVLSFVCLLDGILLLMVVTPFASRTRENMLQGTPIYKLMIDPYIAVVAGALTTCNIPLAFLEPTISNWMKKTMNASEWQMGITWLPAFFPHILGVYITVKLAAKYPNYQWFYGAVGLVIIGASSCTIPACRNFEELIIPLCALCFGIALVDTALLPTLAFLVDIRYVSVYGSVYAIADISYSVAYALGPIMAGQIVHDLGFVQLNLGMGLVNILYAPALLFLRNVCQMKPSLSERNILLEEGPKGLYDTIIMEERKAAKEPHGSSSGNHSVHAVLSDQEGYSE
Summary of the method: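 Compounds tested as hydrochlorides. Averaged data fit by regression to a rectangular hyperbola to give Ki. Each compound assayed independently at least two times; Ki reported as mean ± SEM from at least three experiments.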

[2] = Displacement of [3H]DTG from sigma 2 receptor in rat liver membrane homogenates after 2 hrs by liquid scintillation counting; assay type: cell membranes
Summary of the method: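 Rat liver membranes (~300 μg protein) with ~5 nM [3H]DTG plus 1 μM (+)-pentazocine to mask σ1 sites, 2 h at room temperature. Compounds were diluted in pH 7.4 Tris-HCl/NaCl/EDTA buffer. Nonspecific binding taken with 10 μM haloperidol, then filtration and scintillation counting. IC50 from one-site regression. Ki by Cheng-Prusoff (Kd 30.73 nM), mean ± SEM.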

[3] = Selectivity ratio of Ki for sigma 1 receptor in guinea pig brain membrane homogenates to Ki for VAChT in Torpedo californica cholinergic synaptic vesicles; assay type: cell membranes
Summary of the method: (§1)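 Index calculated as Ki(σ1 or σ2)/Ki(VAChT). […] Averaged data were fit to a rectangular hyperbola, and each compound was assayed independently at least twice. σ Ki values come from the radioligand binding assays in guinea pig brain (σ1) and rat liver (σ2) membranes.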

[4] = molecular target: Sigma non-opioid intracellular receptor 1 (Cavia porcellus, UniProt Q60492); test: Displacement of [3H](+)-pentazocine from sigma 1 receptor in guinea pig brain membrane homogenates after 90 mins by liquid scintillation counting; assay type: cell membranes
Summary of the method: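 Compounds dissolved in DMF, DMSO or ethanol, then diluted in 50 mM Tris-HCl, 150 mM NaCl, 100 mM EDTA, pH 7.4. Guinea pig brain membranes (~300 μg protein) with ~5 nM [3H](+)-pentazocine, 90 min at room temperature. Nonspecific binding taken with 10 μM haloperidol. Filtered and counted. IC50 from one-site nonlinear fit. Ki by Cheng-Prusoff (Kd 7.89 nM), mean ± SEM.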

[5] = Selectivity ratio of for sigma 2 receptor in rat liver membrane homogenates to Ki for VAChT in Torpedo californica cholinergic synaptic vesicles; assay type: cell membranes; summary of the method: as §1

Sigma non-opioid intracellular receptor 1, sequence (Q60492 whole entry): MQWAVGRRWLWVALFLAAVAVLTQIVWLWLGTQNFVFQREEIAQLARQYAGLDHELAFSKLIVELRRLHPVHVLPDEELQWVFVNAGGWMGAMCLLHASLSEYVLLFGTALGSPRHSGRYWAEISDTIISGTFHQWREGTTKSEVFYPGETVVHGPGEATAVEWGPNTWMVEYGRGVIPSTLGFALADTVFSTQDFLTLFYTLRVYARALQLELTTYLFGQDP

Row | SMILES | Ki [1] [nM] | Ki [2] [nM] | Ratio Ki [3] | Ki [4] [nM] | Ratio Ki [5]
1 | O=C(c1ccc(I)s1)C1CCN([C@@H]2CCCC[C@H]2O)CC1 | 560 | 48.9 | 0.02 | 9.39 | 0.1
2 | Nc1cccc2c1C[C@@H](N1CCC(C(=O)c3ccc(Br)s3)CC1)[C@H](O)C2 | 0.41 | > 1000 | – | > 1000 | –
3 | O=C(Cc1ccccc1)C1(c2ccccc2)CCN([C@@H]2Cc3ccccc3C[C@H]2O)CC1 (relative stereo) | 1.38 | – | – | – | –
4 | O=C(c1ccc(F)cc1)C1CCN([C@@H]2CCCC[C@H]2O)CC1 | 423 | 113 | 0.7 | 303 | 0.3
5 | Nc1cccc2c1C[C@@H](N1CCC(C(=O)c3ccc(Br)cc3)CC1)[C@H](O)C2 | 0.53 | > 1000 | 746 | 395 | > 1890
6 | O=C(c1ccc(Br)s1)C1CCN([C@@H]2CCCC[C@H]2O)CC1 | 46.8 | 35.7 | 0.6 | 29.5 | 0.8
7 | Nc1cccc2c1C[C@@H](O)[C@H](N1CCC(C(=O)c3cccs3)CC1)C2 | 134 | > 1000 | – | > 1000 | –
8 | O=C(c1ccccc1)C1(c2ccccc2)CCN([C@@H]2CCCC[C@H]2O)CC1 | 68.5 | – | – | – | –
9 | O=C(c1ccc(I)s1)C1CCN([C@@H]2Cc3ccccc3C[C@H]2O)CC1 (relative stereo) | 0.66 | 344 | 294 | 194 | 522
10 | Nc1cccc2c1C[C@@H](N1CCC(C(=O)c3ccc(F)cc3)CC1)[C@H](O)C2 | 2.4 | > 1000 | – | > 1000 | –
11 | O=C(c1ccccc1)C1(c2ccccc2)CCN([C@@H]2Cc3ccccc3C[C@H]2O)CC1 (relative stereo) | 1.64 | – | – | – | –
12 | Nc1cccc2c1C[C@@H](O)[C@H](N1CCC(C(=O)N3CCCCC3)CC1)C2 | 447 | – | – | – | –
13 | O=C(C1CCN([C@@H]2Cc3ccccc3C[C@H]2O)CC1)N1CCCCC1 (relative stereo) | 31 | > 1000 | – | > 1000 | –
14 | O=C(C1CCN([C@@H]2Cc3ccccc3C[C@H]2O)CC1)N1CCC(Cc2ccccc2)CC1 (relative stereo) | 2.4 | > 1000 | 8.3 | 19.9 | –
15 | O=C(c1ccc(F)cc1)C1(c2ccccc2)CCN([C@@H]2Cc3ccccc3C[C@H]2O)CC1 | 1.83 | – | – | – | –
16 | O=C(c1ccc(Br)s1)C1CCN([C@@H]2Cc3ccccc3C[C@H]2O)CC1 (relative stereo) | 0.54 | 72 | 239 | 129 | 133
17 | O[C@@H]1CCCC[C@H]1N1CCC(c2ccccc2)CC1 [VESAMICOL] | – | 34.5 | – | – | –
18 | O=C(c1cccs1)C1CCN([C@@H]2CCCC[C@H]2O)CC1 | 763 | – | – | – | –
19 | Nc1cccc2c1C[C@@H](O)[C@H](N1CCC(C(=O)c3ccc(F)cc3)CC1)C2 | 7.6 | 353 | 65.4 | 497 | 46.4
20 | O=C(C1CCN([C@@H]2Cc3ccccc3C[C@H]2O)CC1)N1CCN(Cc2ccccc2)CC1 (relative stereo) | 2.08 | > 1000 | 56.8 | 118 | –
21 | O=C(c1ccc(Br)cc1)C1CCN([C@@H]2CCCC[C@H]2O)CC1 | 51.4 | 30.1 | 0.3 | 15.9 | 0.6
22 | CCOC(=O)C1CCN([C@@H]2Cc3ccccc3C[C@H]2O)CC1 (relative stereo) | 68.5 | > 1000 | – | > 1000 | –
23 | O=C(C1CCN([C@@H]2Cc3ccccc3C[C@H]2O)CC1)N1CCC(c2ccccc2)CC1 (relative stereo) | 2.07 | > 1000 | 24.3 | 50.2 | –
24 | Nc1cccc2c1C[C@@H](O)[C@H](N1CCC(C(=O)c3ccc(Br)s3)CC1)C2 | 29.4 | 121 | 16.4 | 483 | 4.1
25 | O=C(c1cccs1)C1CCN([C@@H]2Cc3ccccc3C[C@H]2O)CC1 (relative stereo) | 5 | – | – | – | –
26 | O=C(c1ccccc1)C1CCN([C@@H]2CCCC[C@H]2O)CC1 | 650 | 341 | 0.4 | 281 | 0.5
27 | Nc1cccc2c1C[C@@H](N1CCC(C(=O)c3cccs3)CC1)[C@H](O)C2 | 4.9 | > 1000 | – | > 1000 | –
28 | Nc1cccc2c1C[C@@H](N1CCC(C(=O)N3CCCCC3)CC1)[C@H](O)C2 | 89.5 | – | – | – | –
